Measured values of several laboratories.
Protocols differ between the studies behind these lines.
Target: RAC-beta serine/threonine-protein kinase (AKT2, Homo sapiens, UniProt P31751)

| SMILES | observed | action | technique | concentration | measurement | result |
| --- | --- | --- | --- | --- | --- | --- |
| Cc1nn(C)cc1-c1nc2c(N3CCN(Cc4ccc(Cl)cc4)CC3)c(Cl)cnc2[nH]1 | binding |  | competition with immobilised ligand | 1 µM | remaining binding | 100% |
| COc1cc(Nc2ncc(F)c(Nc3ccc4c(n3)NC(=O)C(C)(C)O4)n2)cc(OC)c1OC | binding |  |  | 10 µM | inhibition | 0% |
| CC(C)(C)c1cc(C=C(C#N)C#N)cc(Br)c1O | enzyme activity | inhibitor |  | 0.5 µM | remaining activity | 97.7% |
| Cn1cc(-c2cccc(N3CCc4c(sc5c4CC(C)(C)C5)C3=O)c2CO)cc(Nc2ccncn2)c1=O | enzyme activity | inhibitor |  | 1 µM | inhibition | 2% |
| O=c1[nH]c2ccccc2n1C1CCN(Cc2ccc(-c3[nH]c4cc5ncnc5cc4nc3-c3ccccc3)cc2)CC1 | cell-free assay |  |  | 0.5 µM | remaining signal | 96.8% |
| C#Cc1n[nH]c2c(-c3cn(C(C)c4ccccn4)c(=O)[nH]c3=O)cc(F)cc12 (centres unmarked) | enzyme activity | inhibitor |  | 1 µM | inhibition | 2% |
| N#CC1(c2ccccn2)CCN(Cc2cc(C(=O)O)c(=O)n3ccccc23)CC1 | cell-free assay |  | competition with immobilised ligand | 1 µM | remaining binding | 73% |
| Cn1cc(-c2cc(F)cc(N3CCn4c(cc5c4CCCC5)C3=O)c2CO)cc(Nc2ccc(N3CCN(C4COC4)CC3)cn2)c1=O | enzyme activity | inhibitor |  | 0.1 µM | inhibition | 9% |
| Nc1ncc(-c2nc(N3CCOCC3)nc(N3CCOCC3)n2)c(C(F)F)n1 | binding |  | competition with immobilised ligand | 10 µM | remaining binding | 100% |
| COc1ncccc1-c1cnn2ccc(N3CCN(C(=O)OC(C)C)CC3)nc12 | binding |  | competition with immobilised ligand | 1 µM | remaining binding | 98% |
| Cn1cncc1[C@@](O)(COc1ccc(C#N)cc1-c1ccc(OC(F)(F)F)cc1)c1ccc(C#N)cc1 | cell-free assay |  | competition with immobilised ligand | 1 µM | remaining binding | 78% |
